Series [1] has as its system Rattus norvegicus. Nature of the series: Reduction of cardiac damage in acute myocardial infarction Wistar rat model assessed as decrease in myocardial infarction at 8.5 mg/kg treated 5 mins before ischemia by TTC staining. On the set-up: scale not given: the % may be the effect or the level left. In kind it is functional, Myocardium. The essentials: (§1)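 In vivo: 8.5 mg/kg injected into left ventricle five minutes before ischemia; 35 min ischemia then 60 min reperfusion; infarct size of left ventricular free wall expressed as percent, n=7.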

For series [2], the system named is Rattus norvegicus. Nature of the series: Toxicity in Wistar rat assessed as histopathology at 6 mg/kg/day for 1 week. In kind it is organism-based. Conditions: in vivo, 168 h.
The subject of series [3] is Rattus norvegicus. Nature of the series: Toxicity in Wistar rat assessed as blood parameters at 6 mg/kg/day for 1 week. Format: organism-based. Conditions: in vivo, 168 h.
The subject of series [4] is Rattus norvegicus. Nature of the series: Induction of cell-stress in Wistar rat heart assessed as JNK activation at 8.5 mg/kg after 5 mind by Western blot analysis. In kind it is functional, organism-based. On the set-up: dose 8.5 mg/kg. Background: In western blotting, separated proteins are transferred to a membrane and probed.
In series [5] the test system is Rattus norvegicus. In words: Induction of cell-stress in Wistar rat heart assessed as JNK activation at 8.5 mg/kg after ischemia followed by reperfusion by occluding left anterior descending coronary artery ligation for 35 mins by Western blot analysis. In kind it is functional, organism-based. On the set-up: dose 8.5 mg/kg. The essentials:
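In vivo rat model: 8.5 mg/kg given into the left ventricle five minutes before 35 min ischemia, followed by 60 min reperfusion.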

In series [6] the target is T1, Aldehyde dehydrogenase, mitochondrial (Homo sapiens) (UniProt P05091).
T1 sequence (whole entry): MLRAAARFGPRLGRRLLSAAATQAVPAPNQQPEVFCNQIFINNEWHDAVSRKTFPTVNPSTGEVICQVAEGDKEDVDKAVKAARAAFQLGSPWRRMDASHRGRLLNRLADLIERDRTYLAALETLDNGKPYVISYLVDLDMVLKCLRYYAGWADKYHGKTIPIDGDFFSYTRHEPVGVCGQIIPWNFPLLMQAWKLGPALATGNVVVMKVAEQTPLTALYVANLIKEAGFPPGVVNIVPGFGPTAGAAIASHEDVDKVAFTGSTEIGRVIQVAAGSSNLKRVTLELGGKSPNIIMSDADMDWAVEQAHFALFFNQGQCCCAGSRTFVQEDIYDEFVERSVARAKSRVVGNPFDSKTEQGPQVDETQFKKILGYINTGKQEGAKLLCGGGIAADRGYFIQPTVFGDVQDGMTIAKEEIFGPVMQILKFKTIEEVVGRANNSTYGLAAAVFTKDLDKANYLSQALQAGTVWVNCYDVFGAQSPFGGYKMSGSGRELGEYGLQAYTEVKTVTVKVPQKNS
In words: Activation of human ALDH2 assessed as phosphorylated enzyme at 20 uM in absence of rat PKCepsilon by spectrophotometry.

In series [7] the target is T1, Aldehyde dehydrogenase, mitochondrial (Homo sapiens). Nature of the series: Activation of human ALDH2 assessed as phosphorylated enzyme at 20 uM in presence of rat PKCepsilon by spectrophotometry.
The nature of series [8]: Effect on alcohol dehydrogenase 1 activity at 100 uM.
Series [9] deals with T2, Aldehyde dehydrogenase 1A1 (Homo sapiens) (UniProt P00352).
T2 sequence (whole entry): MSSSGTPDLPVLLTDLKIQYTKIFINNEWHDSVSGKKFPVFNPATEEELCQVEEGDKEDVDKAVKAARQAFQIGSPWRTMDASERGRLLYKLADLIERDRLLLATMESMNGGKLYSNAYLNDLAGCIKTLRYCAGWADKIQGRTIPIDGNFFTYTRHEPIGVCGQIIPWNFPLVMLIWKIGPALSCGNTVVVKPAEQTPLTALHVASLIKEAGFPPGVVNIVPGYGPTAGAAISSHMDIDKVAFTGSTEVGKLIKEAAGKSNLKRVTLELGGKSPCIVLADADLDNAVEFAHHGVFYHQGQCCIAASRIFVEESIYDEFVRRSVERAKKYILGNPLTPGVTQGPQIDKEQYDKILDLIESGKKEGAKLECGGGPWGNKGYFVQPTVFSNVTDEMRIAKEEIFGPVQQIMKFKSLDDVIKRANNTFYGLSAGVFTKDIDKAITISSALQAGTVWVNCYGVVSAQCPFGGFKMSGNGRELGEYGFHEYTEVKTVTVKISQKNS
In words: Effect on human recombinant his-tagged cytosolic ALDH1A1 activity expressed in Escherichia coli BL21 cells at 100 uM.

Series [10] has as its target T3, Aldehyde dehydrogenase X, mitochondrial (Homo sapiens) (UniProt P30837).
T3 sequence (whole entry): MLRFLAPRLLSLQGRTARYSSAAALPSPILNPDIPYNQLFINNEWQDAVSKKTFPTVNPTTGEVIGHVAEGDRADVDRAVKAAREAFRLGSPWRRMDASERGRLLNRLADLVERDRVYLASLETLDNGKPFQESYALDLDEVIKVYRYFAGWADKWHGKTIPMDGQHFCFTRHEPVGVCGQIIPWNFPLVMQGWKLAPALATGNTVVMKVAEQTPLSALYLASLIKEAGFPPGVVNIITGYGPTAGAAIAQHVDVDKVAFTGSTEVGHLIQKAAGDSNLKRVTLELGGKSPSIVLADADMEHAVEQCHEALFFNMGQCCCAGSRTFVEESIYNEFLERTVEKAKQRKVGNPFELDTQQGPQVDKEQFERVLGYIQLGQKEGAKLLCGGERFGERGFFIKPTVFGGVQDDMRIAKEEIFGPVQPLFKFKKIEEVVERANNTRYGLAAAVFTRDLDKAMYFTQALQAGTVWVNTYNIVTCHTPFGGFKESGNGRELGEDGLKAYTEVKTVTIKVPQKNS
Nature of the series: Effect on human recombinant his-tagged mitochondrial ALDH5 activity expressed in Escherichia coli BL21 cells at 100 uM.

In series [11] the test system is BL21. In words: Increase in human recombinant ALDH2*2 E487K mutant activity expressed in Escherichia coli BL21 cells. A digest of the protocol:
(§2)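 Recombinant human ALDH2 proteins (wild type, heterozygous and homozygous mutant forms), 20μg each, assayed for enzymatic activity with 100 μM activator present; activity expressed as percent of untreated control; n=3.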

Series [12] deals with BL21. In words: Increase in human recombinant ALDH2*1/*2 E487K mutant heterotetramer activity expressed in Escherichia coli BL21 cells using wild type and mutant allele. A digest of the protocol: as §2
The target in series [13] is T1, Aldehyde dehydrogenase, mitochondrial (Homo sapiens). Nature of the series: Increase in wild type human recombinant ALDH2*1/*1 homotetramer activity expressed in Escherichia coli BL21 cells using wild type allele relative to basal activity. A digest of the protocol: as §2
In series [14] the test system is BL21. In words: Activation of human recombinant ALDH2*2 E487K mutant expressed Escherichia coli BL21 cells at 10 uM relative to control.
Series [15] has as its target T1, Aldehyde dehydrogenase, mitochondrial (Homo sapiens). Nature of the series: Activation of wild type human recombinant ALDH2*1 expressed Escherichia coli BL21 cells at 10 uM relative to control.
In series [16] the test system is Heart. In words: Ex vivo cardiac protection in Langendorff perfused Wistar rat heart assessed decrease in myocardial infarct size at 20 uM treated […] ischemia followed by 60 mins reperfusion by TTC staining. Format: functional. Also noted: scale not given: the % may be the effect or the level left. A digest of the protocol: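 Langendorff-perfused rat hearts pretreated 10 min with 20 μM drug or vehicle, then 35 min ischemia and 60 min reperfusion. Infarct size assessed by TTC staining of cross-sectional slices; n=7 hearts per group.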

For series [17], the system named is Heart. In words: Ex vivo cardiac protection in Langendorff perfused Wistar rat heart assessed decrease of CPK release at 20 uM treated 35 mins before ischemia followed by 60 mins reperfusion. In kind it is functional. On the set-up: scale not given: the % may be the effect or the level left.
For series [18], the system named is Rattus norvegicus. Nature of the series: Reduction of cardiac damage in acute myocardial infarction Wistar rat model assessed as decrease in infarct size at 8.5 mg/kg treated before left anterior descending coronary artery ligation measured after 35 mins of ischemia followed by 60 mins reperfusion by TTC staining. Also noted: scale not given: the % may be the effect or the level left. Format: functional, Myocardium. The essentials: as §1

In series [19] the test system is Rattus norvegicus. In words: Cardiac protection in Wistar rat assessed as decrease in infarct size at 5 ug/min/kg for 13 hrs prolonged treatment terminated 3 hrs before ischemia. On the set-up: scale not given: the % may be the effect or the level left. In kind it is functional.
The target of series [20] is T4, Aldehyde dehydrogenase, mitochondrial (Rattus norvegicus) (UniProt P11884).
T4 sequence (whole entry): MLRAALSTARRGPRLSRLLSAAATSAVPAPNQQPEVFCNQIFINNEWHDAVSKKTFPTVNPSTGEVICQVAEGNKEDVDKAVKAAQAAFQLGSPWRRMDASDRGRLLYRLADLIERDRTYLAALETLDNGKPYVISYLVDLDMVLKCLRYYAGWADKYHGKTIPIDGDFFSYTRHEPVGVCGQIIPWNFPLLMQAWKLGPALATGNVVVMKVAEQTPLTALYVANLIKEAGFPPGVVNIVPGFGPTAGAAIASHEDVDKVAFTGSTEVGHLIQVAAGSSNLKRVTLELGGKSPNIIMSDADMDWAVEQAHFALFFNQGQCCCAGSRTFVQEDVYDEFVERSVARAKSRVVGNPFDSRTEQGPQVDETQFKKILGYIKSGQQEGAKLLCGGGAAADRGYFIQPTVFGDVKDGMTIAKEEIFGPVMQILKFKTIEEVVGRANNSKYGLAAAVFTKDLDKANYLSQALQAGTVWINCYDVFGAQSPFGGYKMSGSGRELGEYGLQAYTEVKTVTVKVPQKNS
In words: Induction of ALDH2 activity in langendorff perfused ischemic Wistar rat heart homogenate assessed as NADH level in per mg of protein at 1 uM after 10 mins by spectrophotometry. In kind it is tissue-based. A digest of the protocol: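 Rat hearts on a Langendorff apparatus perfused with oxygenated Krebs-Henseleit buffer containing 1μM εPKC agonist peptide for 10 min, then subjected to ischemia; ALDH activity measured in heart homogenates.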

Series [21] concerns Heart. Nature of the series: Cardiac protection in Langendorff perfused ischemic Wistar rat heart assessed as reduction of infarct size at 1 uM for 10 mins by TTC staining. Format: functional. Also noted: scale not given: the % may be the effect or the level left.

Active and inactive are the calls of the source. The rule behind the calls is not given here.

Take `O=C(NCc1ccc2c(c1)OCO2)c1c(Cl)cccc1Cl`: the Activity was 60% in [1]; “Non-toxic” in [2]; “Non-toxic” in series [3]; 90% in [6]; 100% in series [7]; 900% in [14]. The Activity in series [15] is 65%; in [16], 26%; in [17], 24%; in [18], 43%. For the same molecule, the result in series [4], in [5], in series [8], in series [9] and in series [10] was inactive. For the same molecule, the fold change (FC) in series [11] was 11; in [12] it was 2.2; in [13], 2.1.

Turning to `O=[N+]([O-])OCC(CO[N+](=O)[O-])O[N+](=O)[O-]` [NITROGLYCERIN], in series [19], the Activity is on record as 33%.

As for `O=C(NCc1ccc2c(c1)OCO2)c1c(F)cccc1F`, the results for the Activity in series [14] and in series [15] were 330% and 41%, respectively.

On to H-HDAPIGYD-OH, for which the Activity in [20] came out at 3.2 µmol/min; in series [21] it was 23%.

With `O=C(NCc1ccc2c(c1)OCO2)c1ccccc1Br`, the Activity in series [14] worked out at 550%; in [15] it was 56%.

The values above are taken from ChEMBL document CHEMBL1152868, “Activation of aldehyde dehydrogenase-2 reduces ischemic damage to the heart” (Science, 2008).
